We go through two compounds from ChEMBL document CHEMBL4190262, “Tuning of β-glucosidase and α-galactosidase inhibition by generation and in situ screening of a library of pyrrolidine-triazole hybrid molecules” (Eur J Med Chem, 2017).

Experiment [1] has as its system Canavalia ensiformis. Nature of the experiment: Inhibition of jack bean beta-N-acetylglucosaminidase at 1 mM using p-nitrophenyl glycopyranoside preincubated for 5 mins followed by substrate addition measured after 20 mins by visible absorption spectroscopic method relative to control. Put shortly: (§1)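 Test compound at 1 mM in well. Mix: 0.01–0.5 units/mL enzyme plus 10 mM p-nitrophenyl glycopyranoside (aqueous solution), buffered to the enzyme's optimal pH. Enzyme and inhibitor preincubated 5 min at rt. Substrate then added and incubated 20 min at 37 °C. Stopped with sodium borate (pH 9.8). p-Nitrophenolate read at 405 nm. Duplicates averaged.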

For experiment [2], the target named is Alpha-galactosidase (Coffea arabica) (UniProt Q42656). As to the kind of experiment: Inhibition of coffee beans alpha-galactosidase at 1 mM using p-nitrophenyl glycopyranoside preincubated for 5 mins followed by substrate addition measured after 20 mins by visible absorption spectroscopic method relative to control. Put shortly: as §1
Experiment [3] has as its target T1, Alpha-mannosidase (Canavalia ensiformis) (UniProt C0HJB3).
T1 sequence (whole entry): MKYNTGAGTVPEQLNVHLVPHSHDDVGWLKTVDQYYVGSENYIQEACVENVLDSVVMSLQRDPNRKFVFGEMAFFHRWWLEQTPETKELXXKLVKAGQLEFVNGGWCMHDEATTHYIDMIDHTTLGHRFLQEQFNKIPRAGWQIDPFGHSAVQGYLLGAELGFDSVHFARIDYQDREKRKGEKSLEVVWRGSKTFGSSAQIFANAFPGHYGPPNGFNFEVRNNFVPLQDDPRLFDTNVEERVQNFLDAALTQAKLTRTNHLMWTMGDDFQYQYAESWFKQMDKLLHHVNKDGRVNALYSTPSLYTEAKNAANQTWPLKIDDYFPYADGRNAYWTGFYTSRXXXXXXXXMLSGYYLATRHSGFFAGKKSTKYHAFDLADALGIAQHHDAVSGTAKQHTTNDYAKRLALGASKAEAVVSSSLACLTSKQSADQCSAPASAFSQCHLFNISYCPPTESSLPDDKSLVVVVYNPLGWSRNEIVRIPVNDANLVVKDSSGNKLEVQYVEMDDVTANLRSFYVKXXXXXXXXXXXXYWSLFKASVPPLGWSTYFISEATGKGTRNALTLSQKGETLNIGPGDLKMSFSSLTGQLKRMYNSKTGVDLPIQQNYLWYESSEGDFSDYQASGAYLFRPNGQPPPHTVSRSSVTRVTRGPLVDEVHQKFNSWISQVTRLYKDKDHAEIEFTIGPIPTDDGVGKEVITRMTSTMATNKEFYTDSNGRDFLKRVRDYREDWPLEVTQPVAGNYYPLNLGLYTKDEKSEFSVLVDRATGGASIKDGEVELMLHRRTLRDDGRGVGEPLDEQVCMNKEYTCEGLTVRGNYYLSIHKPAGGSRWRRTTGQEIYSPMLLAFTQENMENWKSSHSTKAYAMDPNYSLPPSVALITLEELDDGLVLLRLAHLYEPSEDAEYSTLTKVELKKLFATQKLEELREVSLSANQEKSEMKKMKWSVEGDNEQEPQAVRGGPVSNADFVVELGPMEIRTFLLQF
Nature of the experiment: Inhibition of jack bean alpha-mannosidase at 1 mM using p-nitrophenyl glycopyranoside preincubated for 5 mins followed by substrate addition measured after 20 mins by visible absorption spectroscopic method relative to control. Put shortly: as §1

In experiment [4] the target is Alpha-galactosidase (Coffea arabica) (UniProt Q42656). Nature of the experiment: Inhibition of coffee beans alpha-galactosidase at 50 uM using p-nitrophenyl glycopyranoside preincubated for 5 mins followed by substrate addition measured after 20 mins by visible absorption spectroscopic method relative to control. Put shortly:
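Crude triazoles from in situ CuAAC (ascorbate/CuSO4, 24 h rt, water-diluted) were screened at 50 μM per well, assuming full conversion. Enzyme was coffee bean α-galactosidase at pH 6, 37 °C, with p-nitrophenyl glycoside substrate and 405 nm read-out. Blanks of CuSO4, ascorbate and each alkyne were run.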

In experiment [5] the target is T2, Beta-galactosidase (Aspergillus oryzae) (UniProt B7VU80).
T2 sequence (whole entry): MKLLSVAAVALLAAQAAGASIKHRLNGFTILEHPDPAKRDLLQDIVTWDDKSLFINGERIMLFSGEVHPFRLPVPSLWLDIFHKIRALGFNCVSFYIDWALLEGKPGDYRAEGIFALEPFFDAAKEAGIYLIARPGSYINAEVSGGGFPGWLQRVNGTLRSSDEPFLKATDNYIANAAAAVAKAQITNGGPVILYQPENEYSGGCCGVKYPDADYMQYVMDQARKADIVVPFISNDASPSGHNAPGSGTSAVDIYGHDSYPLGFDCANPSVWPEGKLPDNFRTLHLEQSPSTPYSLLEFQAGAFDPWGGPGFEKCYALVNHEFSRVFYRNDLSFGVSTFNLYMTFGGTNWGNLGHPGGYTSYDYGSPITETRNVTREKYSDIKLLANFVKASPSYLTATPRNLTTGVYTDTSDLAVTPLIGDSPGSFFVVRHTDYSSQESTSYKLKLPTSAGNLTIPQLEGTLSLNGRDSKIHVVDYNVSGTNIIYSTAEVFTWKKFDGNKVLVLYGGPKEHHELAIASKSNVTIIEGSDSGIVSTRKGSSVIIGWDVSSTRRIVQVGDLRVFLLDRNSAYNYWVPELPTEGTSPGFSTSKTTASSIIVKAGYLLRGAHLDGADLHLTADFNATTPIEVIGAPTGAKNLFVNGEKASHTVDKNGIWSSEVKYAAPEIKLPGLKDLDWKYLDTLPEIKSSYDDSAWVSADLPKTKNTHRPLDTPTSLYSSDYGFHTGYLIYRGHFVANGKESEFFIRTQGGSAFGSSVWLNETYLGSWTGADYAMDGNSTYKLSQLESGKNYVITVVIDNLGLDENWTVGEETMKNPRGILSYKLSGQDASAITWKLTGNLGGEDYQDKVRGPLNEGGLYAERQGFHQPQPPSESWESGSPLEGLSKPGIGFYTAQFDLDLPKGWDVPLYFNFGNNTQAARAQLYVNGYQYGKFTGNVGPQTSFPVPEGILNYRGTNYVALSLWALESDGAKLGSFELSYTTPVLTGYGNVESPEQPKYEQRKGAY
As to the kind of experiment: Inhibition of Aspergillus oryzae beta-galactosidase at 1 mM using p-nitrophenyl glycopyranoside preincubated for 5 mins followed by substrate addition measured after 20 mins by visible absorption spectroscopic method relative to control. Put shortly: as §1

For experiment [6], the system named is Saccharomyces cerevisiae. Nature of the experiment: Inhibition of yeast alpha glucosidase at 1 mM using p-nitrophenyl glycopyranoside preincubated for 5 mins followed by substrate addition measured after 20 mins by visible absorption spectroscopic method relative to control. In a few lines: as §1
For experiment [7], the species on record is Bos taurus. As to the kind of experiment: Inhibition of bovine kidney alpha-L-fucosidase at 1 mM using p-nitrophenyl glycopyranoside preincubated for 5 mins followed by substrate addition measured after 20 mins by visible absorption spectroscopic method relative to control. In a few lines:
as §1

The subject of experiment [8] is Cornu aspersum. Nature of the experiment: Inhibition of snail beta-mannosidase at 1 mM using p-nitrophenyl glycopyranoside preincubated for 5 mins followed by substrate addition measured after 20 mins by visible absorption spectroscopic method relative to control. Put shortly:
as §1

Experiment [9] has as its system Oryza sativa. As to the kind of experiment: Inhibition of rice alpha-glucosidase at 1 mM using p-nitrophenyl glycopyranoside preincubated for 5 mins followed by substrate addition measured after 20 mins by visible absorption spectroscopic method relative to control. Put shortly:
as §1

Experiment [10] relates to Aspergillus niger. As to the kind of experiment: Inhibition of Aspergillus niger amyloglucosidase at 1 mM using p-nitrophenyl glycopyranoside preincubated for 5 mins followed by substrate addition measured after 20 mins by visible absorption spectroscopic method relative to control. In a few lines:
as §1

Experiment [11] addresses Beta-galactosidase (Escherichia coli) (UniProt Q8VNN2). As to the kind of experiment: Inhibition of Escherichia coli beta-galactosidase at 1 mM using p-nitrophenyl glycopyranoside preincubated for 5 mins followed by substrate addition measured after 20 mins by visible absorption spectroscopic method relative to control. In a few lines:
as §1

The test system of experiment [12] is Prunus dulcis. As to the kind of experiment: Inhibition of almond beta-glucosidase at 1 mM using p-nitrophenyl glycopyranoside preincubated for 5 mins followed by substrate addition measured after 20 mins by visible absorption spectroscopic method relative to control. Put shortly: as §1
The target of experiment [13] is Alpha-galactosidase (Coffea arabica, UniProt Q42656). Nature of the experiment: Inhibition of coffee beans alpha-galactosidase using p-nitrophenyl glycopyranoside preincubated for 5 mins followed by substrate addition measured after 20 mins by visible absorption spectroscopic method. In a few lines: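 IC50 determined only for compounds giving ≥80% inhibition at 1 mM, read from plots of % inhibition versus inhibitor concentration. p-Nitrophenyl glycopyranoside substrate (10 mM solution) at the enzyme's optimal pH, with 0.01–0.5 units/mL enzyme. 5 min rt preincubation with enzyme, then 20 min at 37 °C. Borate stop (pH 9.8), absorbance at 405 nm. Duplicates averaged.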

For experiment [14], the system named is Prunus dulcis. As to the kind of experiment: Inhibition of almond beta-glucosidase at 10 uM using p-nitrophenyl glycopyranoside preincubated for 5 mins followed by substrate addition measured after 20 mins by visible absorption spectroscopic method relative to control. Put shortly: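 Crude click-reaction products screened in situ. Azide (final 15 mM) was reacted with each alkyne using sodium ascorbate/CuSO4 in tBuOH–H2O for 24 h at rt, then diluted with water. Tested at 10 μM per well, assuming quantitative conversion, against almond β-glucosidase at pH 5, 37 °C. p-Nitrophenyl glycoside read-out at 405 nm.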

The source made the active and inactive calls. The rule behind the calls is not given here.

Alpha-galactosidase (Coffea arabica), sequence (Q42656 16-378 limits assumed): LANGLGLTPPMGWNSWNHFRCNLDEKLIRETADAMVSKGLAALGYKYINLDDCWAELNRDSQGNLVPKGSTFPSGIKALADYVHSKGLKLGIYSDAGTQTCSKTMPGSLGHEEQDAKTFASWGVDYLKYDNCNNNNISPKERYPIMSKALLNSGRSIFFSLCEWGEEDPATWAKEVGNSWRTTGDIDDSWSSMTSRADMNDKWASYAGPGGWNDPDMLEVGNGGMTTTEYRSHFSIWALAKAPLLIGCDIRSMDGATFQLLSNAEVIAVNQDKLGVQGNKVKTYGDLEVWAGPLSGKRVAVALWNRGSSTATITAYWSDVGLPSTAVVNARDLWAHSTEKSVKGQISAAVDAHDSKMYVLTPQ
Beta-galactosidase (Escherichia coli), sequence (Q8VNN2 whole entry, looked up): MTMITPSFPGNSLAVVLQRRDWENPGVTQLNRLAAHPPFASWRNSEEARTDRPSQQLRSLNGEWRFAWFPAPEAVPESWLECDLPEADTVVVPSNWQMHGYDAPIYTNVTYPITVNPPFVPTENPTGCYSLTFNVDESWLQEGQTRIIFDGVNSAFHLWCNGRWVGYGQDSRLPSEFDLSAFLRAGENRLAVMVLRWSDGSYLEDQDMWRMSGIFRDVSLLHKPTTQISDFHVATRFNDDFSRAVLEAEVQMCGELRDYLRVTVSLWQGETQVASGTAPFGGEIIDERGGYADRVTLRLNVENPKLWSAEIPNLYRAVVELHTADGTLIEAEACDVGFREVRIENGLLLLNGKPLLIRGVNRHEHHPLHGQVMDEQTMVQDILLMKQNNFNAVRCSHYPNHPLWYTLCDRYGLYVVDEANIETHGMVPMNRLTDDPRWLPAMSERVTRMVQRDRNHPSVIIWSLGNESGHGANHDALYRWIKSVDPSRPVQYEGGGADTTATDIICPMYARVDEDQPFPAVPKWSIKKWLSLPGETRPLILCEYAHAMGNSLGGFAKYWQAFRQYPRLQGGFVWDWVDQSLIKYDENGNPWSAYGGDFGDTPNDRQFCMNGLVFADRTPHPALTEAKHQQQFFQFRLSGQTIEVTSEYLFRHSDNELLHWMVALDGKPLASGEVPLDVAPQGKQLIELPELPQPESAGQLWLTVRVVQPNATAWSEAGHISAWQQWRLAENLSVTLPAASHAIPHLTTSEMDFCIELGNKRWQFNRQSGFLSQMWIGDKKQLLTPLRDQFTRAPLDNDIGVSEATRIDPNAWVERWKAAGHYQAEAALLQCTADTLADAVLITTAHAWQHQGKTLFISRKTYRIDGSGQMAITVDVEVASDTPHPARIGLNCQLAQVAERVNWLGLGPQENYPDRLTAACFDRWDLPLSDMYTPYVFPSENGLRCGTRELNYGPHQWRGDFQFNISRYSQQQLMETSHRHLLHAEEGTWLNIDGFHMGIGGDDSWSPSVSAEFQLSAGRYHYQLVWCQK
Alpha-galactosidase, sequence (Q42656 whole entry): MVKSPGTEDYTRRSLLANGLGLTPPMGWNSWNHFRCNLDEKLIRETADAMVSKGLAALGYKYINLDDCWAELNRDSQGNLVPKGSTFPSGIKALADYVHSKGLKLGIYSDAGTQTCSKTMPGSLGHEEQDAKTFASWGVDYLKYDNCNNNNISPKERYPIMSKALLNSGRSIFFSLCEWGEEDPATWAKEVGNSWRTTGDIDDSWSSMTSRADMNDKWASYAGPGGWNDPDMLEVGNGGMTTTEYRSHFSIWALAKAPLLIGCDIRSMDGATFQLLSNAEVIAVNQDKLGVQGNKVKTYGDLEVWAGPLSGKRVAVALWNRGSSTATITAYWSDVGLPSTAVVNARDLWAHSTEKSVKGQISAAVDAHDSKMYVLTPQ

For orientation: inhibition means the percentage by which the read-out fell short of the control. One may read the IC50 as the midpoint of a concentration-inhibition curve. High values mean lower potency, low ones higher potency. In the case of `[N-]=[N+]=NC[C@H]1NC[C@@H](O)[C@H]1O`, the inhibition result in experiment [1], in [6], in [7], in experiment [8], in experiment [9] and in [10] was “inactive” each time. The inhibition result in experiment [11] was “inactive”. The inhibition in experiment [2] came out at 88%; in experiment [3] it was 43%; in experiment [4], 38%; in [5], 50%; in experiment [12], 89%. This compound also displayed an IC50 in experiment [13] of 127 µM.
Take `[N-]=[N+]=NC[C@@H]1NC[C@@H](O)[C@H]1O`: the inhibition result in experiment [1], in [5], in [6], in [8], in experiment [9] and in experiment [14] was “inactive” throughout. Besides, the inhibition result in experiment [10], in [11] and in [12] was “inactive” each time. The inhibition amounted to 44% in experiment [2], 71% in experiment [3] and 33% in experiment [7].
